Screens from PubChem.
HIV Env fusion = HIV envelope-mediated fusion inhibition; inhibition, % at 12.3 µM; HeLa-JRFL Env/CEM21 cell fusion, luciferase; hit rate 1.1% among 360,000; AID 651610;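 active means mean replicate inhibition score of at least 50 and every replicate individually at or above 50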
FN deposit inh = fibronectin deposition inhibition; AID 743247; hit rate 0.086% among 350,000; inhibition, % at 12.6 µM; AH1F fibroblasts, Alexa488-fibronectin deposition fluorescence, overnight;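 active means mean inhibition across replicates of 30% or more, regardless of how many single replicates reach that level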
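Material: AH1F fibroblast monolayer depositing Alexa488-labelled fibronectin into matrix / Amount: 10000 AH1F cells per well / Signal: fluorescence 485/525 nm / Medium: DMEM, 2% serum / Compound: single dose, pinned / Incubation: 1 h cell adhesion before compound, then overnight fibronectin incubation / Reagent: Alexa488-FN, 24 nM final / Read-out: inhibition of fibronectin deposition signal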
PGC1a acetyl inh = lowers PGC1a acetylation signal in U2OS cells | AlphaScreen anti-acetyl-lysine; with virally co-expressed GCN5 acetyltransferase | AID 651687 | hit rate 0.17% among 350,000 | inhibition, % at 15.6 µM;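 active means every replicate shows inhibition of at least 40%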
PglD DTNB = PglD (C. jejuni) enzyme inhibition | purified PglD enzyme, DTNB colorimetric CoA detection | inhibition, % at 12.5 µM | hit rate 0.098% among 360,000; in the data active means inhibition above about 16%, passing the limit was not always enough
DENV2 CPE = DENV2-induced cell death inhibition | DENV2-infected cells, cytopathic effect rescue, plate reader | CPE inhibition, % at 9.99 µM | hit rate 1.7% among 350,000 | AID 651640; in the data active means CPE inhibition above about 20%, passing the limit was not always enough; tested in BHK-21 cells
Ecoli rRNA inh = inhibits bacterial ribosomal RNA function over humanized ribosomes; GFP signal change (wild-type ribosome), % (test concentration not listed); E. coli WT GFP vs humanized-ribosome RFP mutants, fluorescence, 24 h; active compounds read low; DMSO median 0, no signal -100; hit rate 1.6% among 350,000;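 active means significant combined selectivity score with lowered wild-type GFP, culture density cut under 30%, mutant RFP and density less affected; inactive means any of these conditions unmet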
Large screens that a line does not name were inactive; ! = a repeat was not active; [ ] = dose if it differs, or a comment. Only some compounds are listed: those with a hit (about 3.5% of all), similar ones and a draw of the others.

C[C@@H]1CN([C@H](C)CO)C(=O)c2cc(NC(=O)Nc3ccccc3)ccc2O[C@@H](C)CCCCO[C@@H]1CN(C)Cc1ccccc1	none
COCC(=O)Nc1ccc2c(c1)C(=O)N(C)C[C@H](OC)[C@@H](C)CN(Cc1ccncc1)[C@H](C)CO2	none
O=C(CSc1nnc(-c2c[nH]c3ccccc23)o1)N1c2ccccc2CCc2ccccc21	none (no result: HIV Env fusion, FN deposit inh)
O=C(CSc1nnc(COc2cccc3cccnc23)o1)N1CCCC1	none (no result: PglD DTNB)
Cc1ccc(C(=O)Nc2nnc(-c3ccncc3)o2)cc1	none (no result: PglD DTNB)
Cn1cccc1C(=O)OCC(=O)NCCc1ccc(S(N)(=O)=O)cc1	HIV Env fusion 72
O=C(Nc1ccc(Cl)cc1)N[C@H]1CC[C@@H](CCNC(=O)c2cc(Cl)cc(Cl)c2)O[C@@H]1CO	none (no result: HIV Env fusion, PglD DTNB)
COc1ccc(S(=O)(=O)Nc2ccc3c(c2)CC(=O)N([C@H](C)CO)C[C@H](C)[C@H](CN(C)S(=O)(=O)c2ccc(OC)cc2)O3)cc1	HIV Env fusion 56[16.7 µM] (no result: FN deposit inh)
CC(OC(=O)Cc1ccc(F)cc1)C(=O)NCc1ccc2c(c1)OCO2 (centres undefined)	none
O=C(c1ccccc1Br)N1CCN(Cc2ccc3c(c2)OCO3)CC1	DENV2 CPE 50
Cc1noc(C)c1NC(=O)Nc1ccc2c(c1)C(=O)N([C@@H](C)CO)C[C@@H](C)[C@@H](CN(C)S(C)(=O)=O)OCCCC[C@@H](C)O2	DENV2 CPE 102 (no result: FN deposit inh)
CC(C)(C)NC(=O)NC(=O)C[n+]1ccc(Cc2ccc([N+](=O)[O-])cc2)cc1	Ecoli rRNA inh -14 (no result: PGC1a acetyl inh)
COc1ccccc1CNC(=O)C[C@@H]1CC[C@@H]2[C@H](COC[C@H](O)CN2Cc2ccc3c(c2)OCO3)O1	none
N#Cc1ccc(C23OCCN2CCn2c3c3ccccc3[n+]2[O-])cc1 (centres undefined)	none
COc1ccc(CNc2ccc([N+](=O)[O-])cc2C)cc1	Ecoli rRNA inh -24 (no result: PglD DTNB)
COc1ccc(S(=O)(=O)Nc2ccc3c(c2)C(=O)N([C@H](C)CO)C[C@@H](C)[C@@H](CN(C)Cc2ccc4c(c2)OCO4)OCCCC[C@@H](C)O3)cc1	DENV2 CPE 21
O=C(CSc1nnc(-c2c[nH]c3ccccc23)o1)N1CCCCC1	Ecoli rRNA inh -33 (no result: HIV Env fusion, FN deposit inh, PGC1a acetyl inh)
C[C@H](CO)N1C[C@H](C)[C@@H](CN(C)CC2CCOCC2)Oc2ncc(Br)cc2C1=O	HIV Env fusion inconclusive, PGC1a acetyl inh 88.9!
C[C@@H]1CN([C@H](C)CO)C(=O)c2c(c3ccccc3n2C)-c2ccccc2CO[C@@H]1CN(C)C(=O)Nc1ccc(-c2ccccc2)cc1	none (no result: HIV Env fusion, PGC1a acetyl inh, PglD DTNB)
CN1CCN(C(=O)C[C@H]2CC[C@@H]3[C@H](COC[C@H](O)CN3S(=O)(=O)c3cccc(Cl)c3)O2)CC1	none (no result: HIV Env fusion)
O=C(CCN1CCCCC1)NCC[C@H]1CC[C@@H](NC(=O)C2CCC2)[C@H](CO)O1	none (no result: FN deposit inh)
CCCNC(=O)[C@@H]1[C@@H](CO)[C@@H]2Cn3c(ccc(-c4ccccc4F)c3=O)[C@@H]2N1CCC	DENV2 CPE inconclusive (no result: HIV Env fusion, FN deposit inh, PGC1a acetyl inh)
Cc1[nH]c(=O)[nH]c(=O)c1S(=O)(=O)NCC12CC3CC(CC(C3)C1)C2	none (no result: PGC1a acetyl inh, DENV2 CPE, Ecoli rRNA inh)
O=C(C[C@H]1C[C@H]2c3cc(NC(=O)c4cccnc4)ccc3O[C@H]2[C@@H](CO)O1)NCC1CC1	none (no result: DENV2 CPE)
O=C(Nc1cccc(Cl)c1)N1N=CCC1c1ccccc1 (centres undefined)	Ecoli rRNA inh -27
COC(=O)[C@@H]1[C@@H](CO)[C@@H]2Cn3c(ccc(-c4cccc(F)c4)c3=O)[C@@H]2N1Cc1ccncc1	none (no result: FN deposit inh, PglD DTNB)
Nc1ccc(N2CCOCC2)c(S(=O)(=O)Nc2cc(Cl)ccc2Cl)c1	Ecoli rRNA inh -26 (no result: PGC1a acetyl inh)
COc1cccc(C(=O)CSc2nnc(COc3cccc4cccnc34)o2)c1	Ecoli rRNA inh -35 (no result: HIV Env fusion, FN deposit inh)
N=C1/C(=C/c2cccn2Cc2ccc(Cl)cc2)C(=O)N=C2SC=CN12	HIV Env fusion 62.9 (no result: PGC1a acetyl inh, PglD DTNB, DENV2 CPE, Ecoli rRNA inh)
COc1cccc(NC(=O)N2CCN(c3nc(-c4cccc(OC)c4)cs3)CC2)c1	Ecoli rRNA inh -30
COc1ccc(-c2ccc3c(c2)[C@@H]2[C@@H](CCN2S(=O)(=O)c2ccc(F)cc2)[C@H](CO)N3C)cc1	none (no result: HIV Env fusion, PglD DTNB)
CCNC(=O)[C@H]1N[C@H]2c3ccc(-c4cccc(C(=O)N(C)C)c4)c(=O)n3C[C@H]2[C@@H]1CO	none (no result: HIV Env fusion, FN deposit inh, PGC1a acetyl inh)
COc1cc2oc(=O)cc(-c3cccc(-c4cccc(C)c4)c3)c2c(OC)c1OC	HIV Env fusion 57
O=C(Nc1nnc(S(=O)(=O)Nc2ccccc2)s1)c1ccccc1Cl	none
Cc1ccc(C(=O)CSc2nnc(COc3cccc4cccnc34)o2)cc1	Ecoli rRNA inh -32 (no result: FN deposit inh, DENV2 CPE)
O=C(c1ccncc1)N1CC2(C1)[C@@H](c1ccccc1)[C@@H](CO)N2Cc1ccccn1	none (no result: HIV Env fusion, FN deposit inh, PglD DTNB)
CCn1c(SCC(=O)Nc2cc(C)on2)nc2c([nH]c3ccccc32)c1=O	none (no result: HIV Env fusion)
CCn1c(SCc2ccccc2)nc2ccccc2c1=O	Ecoli rRNA inh -32 (no result: PGC1a acetyl inh)
CCCCCc1ccc(-c2cn(CCc3c[nH]c4ccccc34)nn2)cc1	none (no result: PGC1a acetyl inh, DENV2 CPE)
CCOc1cc(/C=C2\SC(=Nc3ccccc3)N(c3ccccc3)C2=O)ccc1OCC(=O)O	Ecoli rRNA inh -31 (no result: PGC1a acetyl inh, PglD DTNB)
O=C(Nc1ccc(C(=O)N2CCCC2)cc1)C1CCCC1	DENV2 CPE inconclusive
CCOc1cc(/C=C/C(=O)OCC(=O)NC2CCS(=O)(=O)C2)ccc1OCc1ccccc1 (centres undefined)	Ecoli rRNA inh -28 (no result: FN deposit inh, PglD DTNB)
COc1ccc(CN(C)C[C@H]2Oc3c(NS(=O)(=O)c4ccc(F)cc4)cccc3C(=O)N([C@@H](C)CO)C[C@H]2C)cc1	none (no result: HIV Env fusion, FN deposit inh)
COc1ccc(-c2nc(N=Nc3ccc(O)cc3)n[nH]2)cc1	Ecoli rRNA inh -27.0
COc1ccc(CN2C[C@H](O)COC[C@H]3O[C@@H](CC(=O)NCCN4CCCC4)CC[C@@H]32)cc1	none
CCOC(=O)C1CN(S(=O)(=O)c2ccccc2)c2cc(S(=O)(=O)CC)ccc2O1 (centres undefined)	PGC1a acetyl inh 50 (no result: DENV2 CPE, Ecoli rRNA inh)
Cc1nc2c(OCCOc3ccccc3)cccn2c1N(C)C(=O)CCC1CCCC1	none
O=C(Nc1ccc(OC(F)(F)F)cc1)Oc1ccccc1N1CCOCC1	none (no result: PGC1a acetyl inh, PglD DTNB)
COc1ccc(S(=O)(=O)N2CCCCN3[C@H](CO)[C@H](c4ccc(C5=CCCC5)cc4)[C@@H]3C2)cc1	DENV2 CPE 141 (no result: HIV Env fusion, FN deposit inh)
CCO[C@H]1OC(C(=O)NCc2nc3ccccc3[nH]2)=C[C@@H](C)[C@@H]1CCCO	none
COC(=O)[C@H](Cc1ccccc1)NCCCn1cnc(C(=O)Nc2ccc(C)c(C)c2)n1	Ecoli rRNA inh -35
O=C(O)C1CCCCC1C(=O)Nc1ccc(OCc2ccccc2)cc1 (centres undefined)	DENV2 CPE inconclusive, Ecoli rRNA inh -24
Cc1cccc(NC(=O)Nc2ccc3c(c2)C(=O)N(C)[C@@H]2CC[C@@H](CC(=O)O)O[C@H]2CO3)c1	DENV2 CPE 72
CCCC(=O)Nc1ccc2c(c1)OC[C@@H](C)N(C(=O)c1cnccn1)C[C@@H](C)[C@@H](OC)CN(C)C2=O	none (no result: HIV Env fusion)
C[C@@H]1CN([C@H](C)CO)C(=O)c2cc(NC(=O)Nc3ccc4c(c3)OCO4)ccc2O[C@@H]1CN(C)C	none (no result: HIV Env fusion)
